Source: ChEMBL document CHEMBL1124296, “Molecular basis for bleomycin amplification: conformational and stereoelectronic effects in unfused amplifiers” (J Med Chem, 1988)

Tested on: Calf thymus DNA
Assay: Binding constant to DNA measured spectrophotometrically
Format: nucleic-acid assay
Settings: Bos taurus
Method in brief: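 Calf thymus DNA, stripped of residual protein and dialyzed into PIPES 00 buffer (0.01 M PIPES, 0.001 M EDTA, NaOH to pH 7.00, [Na⁺] 0.019 M). DNA-P concentration was read at 260 nm with ε 6600 M⁻¹ cm⁻¹. Equilibrium binding constants were obtained spectrophotometrically by an earlier-reported procedure.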

Compound	K [M⁻¹]
CSc1cc(-c2cccs2)nc(NCCN(C)C)n1	13700
Cc1cnc(SCCN(C)C)nc1-c1cccs1	48000
CN(C)CCSc1nccc(-c2cccn2C)n1	10100
CN(C)CCOc1cccc(-c2ccccc2)c1	3000
CN(C)CCSc1nccc(-c2ccccc2)n1	8600
CN(C)CCOc1ccccc1-c1ccccc1	3000
CN(C)CCOc1ccc(-c2ccccc2)cc1	3000
Cc1cc(-c2cccs2)nc(SCCN(C)C)n1	24800
CSc1nc(NCCN(C)C)cc(-c2cccs2)n1	6800
CN(C)CCNc1nccc(-c2cccs2)n1	4400
CN(C)CCSc1nccc(-c2nccs2)n1	9250
CN(C)CCOc1nccc(-c2cccs2)n1	3400
CN(C)CCNc1nccc(-c2nccs2)n1	3900
CN(C)CCSc1nccc(-c2cccs2)n1	18700
CN(C)CCSc1nccc(-c2ccco2)n1	3500
Cc1ccnc(-c2cc(COCCN(C)C)ccn2)c1	3000
